# Experimental data reported in ChEMBL document CHEMBL4689842, “EUbOPEN Chemogenomics Library wave 1” (2021).
# Test system: U2OS
# Test: Multiplex assay against U2OS
# Assay type: toxicity, cell-based
# Details: human
# In short: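 Phenotypes for tubulin, mitochondrial mass and membrane permeability are expressed as per cents of healthy-nucleus cells. Cells were stained live at seeding with Hoechst33342, BioTracker Green Microtubule Cytoskeleton Dye, MitoTracker Red and Annexin V Alexa Fluor 680, then imaged after compound addition on a CQ1 microscope at 37°C and 5% CO2. Machine-learning gating in CellPathfinder separated Hoechst high-intensity objects from normal cells, divided normal cells by nuclear state (healthy, pyknosed, fragmented) and divided pyknosed cells into mitotic or apoptotic.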
# [1] = 12 h, 1 µM, compound concentration 1 uM, replicate 1
# [2] = 12 h, 1 µM, compound concentration 1 uM, replicate 2
# [3] = 12 h, 10 µM, compound concentration 10 uM, replicate 1
# [4] = 12 h, 10 µM, compound concentration 10 uM, replicate 2
# [5] = 24 h, 1 µM, compound concentration 1 uM, replicate 1
# [6] = 24 h, 1 µM, compound concentration 1 uM, replicate 2
# [7] = 24 h, 10 µM, compound concentration 10 uM, replicate 1
# [8] = 24 h, 10 µM, compound concentration 10 uM, replicate 2
# [9] = 48 h, 1 µM, compound concentration 1 uM, replicate 1
# [10] = 48 h, 1 µM, compound concentration 1 uM, replicate 2
# [11] = 48 h, 10 µM, compound concentration 10 uM, replicate 1
# [12] = 48 h, 10 µM, compound concentration 10 uM, replicate 2
compound,measurement,setting,value
CCCn1c(=O)c2[nH]c(-c3cnn(Cc4cccc(C(F)(F)F)c4)c3)nc2n(CC)c1=O [GS 6201],Population Apoptotic (%),[1],28%
same,Population Fragmented Nuclei (%),[1],8%
same,Population Healthy Nuclei (%),[1],78%
same,Population Hoechst High Intensity Objects (%),[1],9%
same,Population Membrane Permeable-Phenotype (%),[1],14%
same,Population Mitochondria Different-Phenotype (%),[1],5%
same,Population Mitotic Cells (%),[1],71%
same,Population Normal (%),[1],90%
same,Population Pyknosed Nuclei (%),[1],13%
same,Population Tubulin-Different-Phenotype (%),[1],14%
same,Total Cell Count,[1],1120
same,Population Apoptotic (%),[2],42%
same,Population Fragmented Nuclei (%),[2],4%
same,Population Healthy Nuclei (%),[2],88%
same,Population Hoechst High Intensity Objects (%),[2],2%
same,Population Membrane Permeable-Phenotype (%),[2],8%
same,Population Mitochondria Different-Phenotype (%),[2],9%
same,Population Mitotic Cells (%),[2],57%
same,Population Normal (%),[2],97%
same,Population Pyknosed Nuclei (%),[2],7%
same,Population Tubulin-Different-Phenotype (%),[2],28%
same,Total Cell Count,[2],75
same,Population Apoptotic (%),[3],35%
same,Population Fragmented Nuclei (%),[3],34%
same,Population Healthy Nuclei (%),[3],52%
same,Population Hoechst High Intensity Objects (%),[3],19%
same,Population Membrane Permeable-Phenotype (%),[3],51%
same,Population Mitochondria Different-Phenotype (%),[3],31%
same,Population Mitotic Cells (%),[3],64%
same,Population Normal (%),[3],80%
same,Population Pyknosed Nuclei (%),[3],12%
same,Population Tubulin-Different-Phenotype (%),[3],82%
same,Total Cell Count,[3],118
same,Population Apoptotic (%),[4],50%
same,Population Fragmented Nuclei (%),[4],17%
same,Population Healthy Nuclei (%),[4],77%
same,Population Hoechst High Intensity Objects (%),[4],5%
same,Population Membrane Permeable-Phenotype (%),[4],3%
same,Population Mitochondria Different-Phenotype (%),[4],20%
same,Population Mitotic Cells (%),[4],50%
same,Population Normal (%),[4],94%
same,Population Pyknosed Nuclei (%),[4],4%
same,Population Tubulin-Different-Phenotype (%),[4],10%
same,Total Cell Count,[4],98
same,Population Apoptotic (%),[5],27%
same,Population Fragmented Nuclei (%),[5],8%
same,Population Healthy Nuclei (%),[5],82%
same,Population Hoechst High Intensity Objects (%),[5],7%
same,Population Membrane Permeable-Phenotype (%),[5],7%
same,Population Mitochondria Different-Phenotype (%),[5],7%
same,Population Mitotic Cells (%),[5],72%
same,Population Normal (%),[5],92%
same,Population Pyknosed Nuclei (%),[5],8%
same,Population Tubulin-Different-Phenotype (%),[5],8%
same,Total Cell Count,[5],2066
same,Population Apoptotic (%),[6],50%
same,Population Fragmented Nuclei (%),[6],5%
same,Population Healthy Nuclei (%),[6],90%
same,Population Hoechst High Intensity Objects (%),[6],4%
same,Population Membrane Permeable-Phenotype (%),[6],2%
same,Population Mitochondria Different-Phenotype (%),[6],10%
same,Population Mitotic Cells (%),[6],50%
same,Population Normal (%),[6],95%
same,Population Pyknosed Nuclei (%),[6],4%
same,Population Tubulin-Different-Phenotype (%),[6],30%
same,Total Cell Count,[6],81
same,Population Apoptotic (%),[7],64%
same,Population Fragmented Nuclei (%),[7],44%
same,Population Healthy Nuclei (%),[7],41%
same,Population Hoechst High Intensity Objects (%),[7],16%
same,Population Membrane Permeable-Phenotype (%),[7],47%
same,Population Mitochondria Different-Phenotype (%),[7],31%
same,Population Mitotic Cells (%),[7],35%
same,Population Normal (%),[7],83%
same,Population Pyknosed Nuclei (%),[7],14%
same,Population Tubulin-Different-Phenotype (%),[7],58%
same,Total Cell Count,[7],133
same,Population Apoptotic (%),[8],50%
same,Population Fragmented Nuclei (%),[8],17%
same,Population Healthy Nuclei (%),[8],72%
same,Population Hoechst High Intensity Objects (%),[8],3%
same,Population Membrane Permeable-Phenotype (%),[8],5%
same,Population Mitochondria Different-Phenotype (%),[8],11%
same,Population Mitotic Cells (%),[8],50%
same,Population Normal (%),[8],96%
same,Population Pyknosed Nuclei (%),[8],10%
same,Population Tubulin-Different-Phenotype (%),[8],9%
same,Total Cell Count,[8],139
same,Population Apoptotic (%),[9],44%
same,Population Fragmented Nuclei (%),[9],8%
same,Population Healthy Nuclei (%),[9],82%
same,Population Hoechst High Intensity Objects (%),[9],1%
same,Population Membrane Permeable-Phenotype (%),[9],3%
same,Population Mitochondria Different-Phenotype (%),[9],11%
same,Population Mitotic Cells (%),[9],55%
same,Population Normal (%),[9],98%
same,Population Pyknosed Nuclei (%),[9],9%
same,Population Tubulin-Different-Phenotype (%),[9],7%
same,Total Cell Count,[9],2377
same,Population Apoptotic (%),[10],41%
same,Population Fragmented Nuclei (%),[10],2%
same,Population Healthy Nuclei (%),[10],91%
same,Population Membrane Permeable-Phenotype (%),[10],1%
same,Population Mitochondria Different-Phenotype (%),[10],13%
same,Population Mitotic Cells (%),[10],58%
same,Population Pyknosed Nuclei (%),[10],5%
same,Population Tubulin-Different-Phenotype (%),[10],35%
same,Total Cell Count,[10],110
same,Population Apoptotic (%),[11],67%
same,Population Fragmented Nuclei (%),[11],51%
same,Population Healthy Nuclei (%),[11],34%
same,Population Hoechst High Intensity Objects (%),[11],13%
same,Population Membrane Permeable-Phenotype (%),[11],50%
same,Population Mitochondria Different-Phenotype (%),[11],29%
same,Population Mitotic Cells (%),[11],32%
same,Population Normal (%),[11],86%
same,Population Pyknosed Nuclei (%),[11],13%
same,Population Tubulin-Different-Phenotype (%),[11],47%
same,Total Cell Count,[11],198
same,Population Apoptotic (%),[12],22%
same,Population Fragmented Nuclei (%),[12],12%
same,Population Healthy Nuclei (%),[12],80%
same,Population Hoechst High Intensity Objects (%),[12],2%
same,Population Membrane Permeable-Phenotype (%),[12],9%
same,Population Mitochondria Different-Phenotype (%),[12],13%
same,Population Mitotic Cells (%),[12],77%
same,Population Normal (%),[12],97%
same,Population Pyknosed Nuclei (%),[12],6%
same,Population Tubulin-Different-Phenotype (%),[12],13%
same,Total Cell Count,[12],214
